ChEMBL document CHEMBL1146386, “Design, synthesis, and preliminary in vitro and in silico antiviral activity of [4,7]phenantrolines and 1-oxo-1,4-dihydro-[4,7]phenantrolines against single-stranded positive-sense RNA genome viruses” (Bioorg Med Chem, 2007)
Calls of active or inactive are those of the source. The rule behind the calls is not given here.

What was measured:
[1] = Cytotoxicity against BHK1 cells after 48 to 120 hrs by MTT method; type: cell-based, Mesocricetus auratus; settings: hamster
Outline: (§1)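 Cells placed in maintenance medium at initial 1×10^6 (BHK) or 6×10^5 (MDBK) cells/mL, with or without serial compound dilutions, run in parallel with antiviral tests. Viability by MTT after 48–120 h at 37 °C, humidified 5% CO2; CC50 = concentration reducing mock-infected cell viability by 50%; mean of three determinations.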

Coxsackievirus B2 = assay: Antiviral activity against CVB2 in Vero 76 cells after 3 days by plaque reduction assay; type: functional, organism-based; settings: Enterovirus B, 72 h
Outline: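 Vero 76 cells seeded 2×10^5 cells/well, confluent overnight; infected to give 50-100 PFU/well; unadsorbed virus removed, then DMEM with 1% inactivated FCS and 0.75% methyl cellulose ± serial dilutions added. After 3 days at 37 °C, fixed and stained with 50% ethanol/0.8% crystal violet in PBS; plaques counted; EC50 by linear regression.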

Reovirus sp. = assay: Antiviral activity against Reovirus; type: functional, organism-based
[2] = test system: Bovine viral diarrhea virus 1; assay: Antiviral activity against BVDV in MDBK cells assessed as inhibition of virus-induced cytopathogenicity after 2 to 3 days by MTT method; type: functional, organism-based; settings: Bovine viral diarrhea virus isolates and strains
Outline: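 MDBK cells seeded 2.5×10^4 cells/well, grown overnight to confluence at 37 °C, 5% CO2; infected at moi 0.01 in serum-free medium; after 1 h, MEM Earle's with 1% inactivated FCS ± serial compound dilutions (DMSO stock diluted in medium) added. Viability read by MTT after 2-3 days at 37 °C; EC50 = 50% protection from cytopathogenicity; mean of three determinations.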

[3] = test system: Respiratory syncytial virus; assay: Antiviral activity against RSV; type: functional, organism-based
[4] = Cytotoxicity against MDBK cells after 48 to 120 hrs by MTT method; type: cell-based, Bos taurus; settings: cattle; outline: as §1
[5] = Cytotoxicity against Vero 76 cells after 48 to 120 hrs by MTT method; type: cell-based; settings: chlorocebus sabaeus
[6] = Cytotoxicity against human MT4 cells after 96 hrs by MTT method; type: cell-based
Outline: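 Exponentially growing MT-4 cells (CD4+ T-cells carrying integrated HTLV-1) seeded at 1×10^5 cells/mL in RPMI-1640 with 10% FCS, penicillin and streptomycin, with or without serial compound dilutions; 96 h at 37 °C, humidified 5% CO2. Viability by MTT; value = concentration reducing proliferation by 50%, untreated controls undergoing at least three rounds of multiplication.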

Enterovirus C = assay: Antiviral activity against Poliovirus Sb1 in Vero 76 cells after 2 days by plaque reduction assay; type: functional, organism-based; settings: 48 h
Outline: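 Vero 76 monolayers (2×10^5 cells/well, grown overnight) infected with Sabin strain at 50-100 PFU/well. Unabsorbed virus removed, then DMEM with 1% inactivated FCS and 0.75% methyl cellulose added, with or without serial compound dilutions (100 mM DMSO stock diluted in medium). Held 2 days at 37 °C, then fixed and stained with ethanol/crystal violet and plaques counted. EC50 (50% plaque reduction) by linear regression; mean of three determinations.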

[7] = test system: Vesicular stomatitis virus; assay: Antiviral activity against VSV; type: functional, organism-based
[8] = test system: Human immunodeficiency virus 1; assay: Antiviral activity against HIV1 in MT4 cells by plaque reduction assay; type: functional, organism-based; settings: Human immunodeficiency virus 1, MT4
Yellow fever virus = assay: Antiviral activity against YFV in BHK1 cells assessed as inhibition of virus-induced cytopathogenicity after 2 to 3 days by MTT method; type: functional, organism-based

| Compound | CC50 [1] [µM] | EC50 (Coxsackievirus B2) [µM] | Activity (Reovirus sp.) | EC50 [2] [µM] | Activity [3] | CC50 [4] [µM] | CC50 [5] [µM] | CC50 at 96 h [6] [µM] | EC50 (Enterovirus C) [µM] | Activity [7] | EC50 [8] [µM] | EC50 (Yellow fever virus) [µM] |
| --- | --- | --- | --- | --- | --- | --- | --- | --- | --- | --- | --- | --- |
| Nc1ccnc2ccc3ncccc3c12 | > 100 | > 90 | inactive | 9 | inactive | 63 | 90 | 50 | > 90 | inactive | > 50 | > 100 |
| Clc1c(Cl)c2ncccc2c2cccnc12 | > 100 | 11 | inactive | 16 | inactive | > 100 | 25 | 24 | 6 | inactive | > 24 | > 100 |
| O=c1cc[nH]c2ccc3ncccc3c12 | 66 | > 100 | inactive | 95 | inactive | > 100 | > 100 | > 100 | > 100 | inactive | > 100 | > 66 |
| O=c1cc[nH]c2c(Cl)c(Cl)c3ncccc3c12 | > 100 | > 80 | inactive | 16 | inactive | > 100 | 80 | 47 | > 80 | inactive | > 47 | > 100 |
| CCOc1ccnc2c(Cl)c(Cl)c3ncccc3c12 | 25 | 2 | inactive | 25 | inactive | 64 | 75 | > 100 | 11 | inactive | > 100 | > 25 |
| O=C(O)c1c[nH]c2c(Cl)c(Cl)c3ncccc3c2c1=O | 23 | > 100 | inactive | > 100 | inactive | > 100 | 100 | > 100 | 85 | inactive | > 100 | > 23 |
| CCOC(=O)c1c[nH]c2c(Cl)c(Cl)c3ncccc3c2c1=O | 25 | > 90 | inactive | 35 | inactive | > 100 | 90 | 32 | > 90 | inactive | > 32 | > 25 |
| Clc1c(Cl)c2nccc(Cl)c2c2cccnc12 | > 100 | > 100 | inactive | > 54 | inactive | 54 | > 100 | 6.4 | > 100 | inactive | > 6.4 | > 100 |
| c1cnc2ccc3ncccc3c2c1 | > 100 | > 80 | inactive | 17 | inactive | > 100 | 80 | 61 | > 80 | inactive | > 61 | > 100 |
| CCOc1ccnc2ccc3ncccc3c12 | 35 | 5 | inactive | 6 | inactive | 64 | 80 | 56 | 17 | inactive | > 56 | > 35 |
| Nc1ccnc2c(Cl)c(Cl)c3ncccc3c12 | 11 | 2 | inactive | ≥ 24 | inactive | 24 | 40 | 7.2 | 14 | inactive | > 7.2 | > 11 |
| CC(=O)Nc1ccnc2c(Cl)c(Cl)c3ncccc3c12 | 18 | 2 | inactive | 22 | inactive | 32 | 50 | 13 | 21 | inactive | > 13 | > 18 |
